Reference: ChEMBL document CHEMBL4706553, “Discovery of potent small molecule PROTACs targeting mutant EGFR” (Eur J Med Chem, 2020)
Calls of active or inactive are those of the source.

Tests used:
[1] = system: A-431; assay: Antiproliferative activity against human A431 cells expressing wild type EGFR assessed as cell growth inhibition measured after 72 hrs by MTT assay; format: functional, cell-based; details: A-431, 72 h
Summary of the method: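 Cells were seeded at 3000–8000/well and allowed 24 h, then exposed to serial compound concentrations for 72 h. MTT (5 mg/mL stock in PBS) was added for 4 h, supernatant removed and DMSO added. IC50, defined as 50% growth inhibition, was derived by nonlinear regression (log inhibitor vs response).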

[2] = system: HCC827; assay: Antiproliferative activity against human HCC827 cells expressing EGFR del19 mutant assessed as cell growth inhibition measured after 72 hrs by MTT assay; format: functional, cell-based; details: HCC827, 72 h
Summary of the method: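 HCC827 cells were kept in RPMI-1640 with 10% heat-inactivated FBS, 1% sodium pyruvate, 1% glutamine and 1% penicillin-streptomycin at 37 °C and 5% CO₂, seeded at 3000–8000/well and rested 24 h. Compounds were applied as a concentration series for 72 h. MTT (5 mg/mL stock in PBS) was given for 4 h, then medium was removed and DMSO added. IC50 came from nonlinear regression (log inhibitor vs response).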

[3] = system: von Hippel-Lindau disease tumor suppressor/Epidermal growth factor receptor (Homo sapiens), P00533+P40337 [L858R,T790M]; assay: Protac activity at VHL/EGFR L858R/T790M mutant in human H1975 cells assessed as induction of degradation of EGFR at 333 nM incubated for 48 hrs measured after compound wash-out for 48 hrs by Western blot analysis; format: cell-based; details: NCI-H1975
Summary of the method: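 H1975 cells (RPMI-1640, 10% heat-inactivated FBS) exposed to 333 nM for 48 h. Medium then replaced with compound-free medium, and lysates collected at the stated times. EGFR read by Western blot; n = 2.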

[4] = system: von Hippel-Lindau disease tumor suppressor/Epidermal growth factor receptor (Homo sapiens), P00533+P40337 [UNDEFINED MUTATION]; assay: Protac activity at VHL/EGFR del19 mutant in human HCC827 cells assessed as induction of EGFR degradation at 33 nM incubated for 24 hrs measured following drug wash-out for 48 hrs by Western blot analysis; format: cell-based
Summary of the method: (§1)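 HCC827 cells (RPMI-1640, 10% heat-inactivated FBS, 1% sodium pyruvate, 1% glutamine, 37 °C, 5% CO₂) treated at 33 nM for 24 h. Medium then replaced with compound-free medium, and protein harvested at the stated times. EGFR read by Western blot; n = 2.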

[5] = system: von Hippel-Lindau disease tumor suppressor/Epidermal growth factor receptor (Homo sapiens), P00533+P40337 [UNDEFINED MUTATION]; assay: Protac activity at VHL/EGFR del19 mutant in human HCC827 cells assessed as induction of EGFR degradation at 33 nM incubated for 24 hrs measured following drug wash-out for 24 hrs by Western blot analysis; format: cell-based; summary of the method: as §1
[6] = system: HCC827; assay: Induction of apoptosis in human HCC827 cells assessed as apoptotic cells at 10 nM measured after 48 hrs by AnnexinV-FITC/propidium iodide staining based flow cytometry analysis relative to control; format: functional
Summary of the method: (§2)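 To measure apoptosis, cells were seeded at 0.5–1 × 10⁶ per well, grown 24 h, then treated for 48 h. Collected cells were stained with an Annexin V-FITC apoptosis detection kit following its instructions, and apoptosis rate was read by flow cytometry. n = 2.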

[7] = system: HCC827; assay: Induction of apoptosis in human HCC827 cells assessed as apoptotic cells at 100 nM measured after 48 hrs by AnnexinV-FITC/propidium iodide staining based flow cytometry analysis relative to control; format: functional; summary of the method: as §2
[8] = system: NCI-H1975; assay: Induction of cell cycle arrest in human NCI-H1975 cells assessed as accumulation at G1 phase measured at 333 to 1000 nM measured after 48 hrs by propidium iodide staining based flow cytometry analysis; format: functional; details: dose 333-1000 nM
Summary of the method: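 Cell cycle: cells were seeded at 0.5–1 × 10⁶ per well for 24 h, then treated 48 h. They were collected and washed twice in PBS, stained with PI/RNase at 37 °C for 15 min, and analysed by flow cytometry. n = 2.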

[9] = system: NCI-H1975; assay: Inhibition of colony formation in human NCI-H1975 cells at 100 nM incubated for 15 days by crystal violet staining based analysis; format: functional, cell-based; details: time 15.0 day
Summary of the method: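 Colony formation: 200 cells per well were seeded and incubated 24 h, then kept with compound for 15 days. After three PBS washes, cells were fixed in cold 75% ethanol and stained with 0.1% crystal violet in water for 1 h. Colonies were counted.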

[10] = biological target: von Hippel-Lindau disease tumor suppressor/Epidermal growth factor receptor (Homo sapiens, UniProt P00533+P40337, T790M/L858R); assay: Protac activity at VHL/EGFR L858R/T790M mutant in human H1975 cells assessed as induction of degradation of EGFR incubated for 48 hrs by Western blot analysis; format: cell-based; details: nci-h1975
Summary of the method: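 H1975 cells exposed to the stated concentrations for 48 h. EGFR by Western blot; n = 3. DC₅₀ by nonlinear regression, log(inhibitor) vs response.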

[11] = biological target: von Hippel-Lindau disease tumor suppressor/Epidermal growth factor receptor (Homo sapiens, UniProt P00533+P40337); assay: Protac activity at VHL/EGFR in human A431 cells assessed as induction of degradation of EGFR at 0.1 to 3.3 uM incubated for 48 hrs by Western blot analysis; format: cell-based; details: A-431, dose 0.1-3.3 µM
[12] = system: von Hippel-Lindau disease tumor suppressor/Epidermal growth factor receptor (Homo sapiens), P00533+P40337 [UNDEFINED MUTATION]; assay: Protac activity at VHL/EGFR del19 mutant in human HCC827 cells assessed as induction of EGFR degradation by measuring reduction in EGFR phosphorylation at 3 nM incubated for 48 hrs by Western blot analysis; format: cell-based
Summary of the method: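 HCC827 or H1975 cells treated at the stated concentrations for 48 h. Lysates probed by Western blot for EGFR, P-EGFR, Akt and P-Akt (each 1:1000); n = 2.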

[13] = system: HCC827; assay: Effect on Akt protein expression in human HCC827 cells at 0.003 to 0.33 uM incubated for 48 hrs by Western blot analysis; format: functional, cell-based; details: dose 0.003-0.33 µM
[14] = system: NCI-H1975; assay: Effect on Akt protein expression in human H1975 cells at 0.1 to 1 uM incubated for 48 hrs by Western blot analysis; format: functional, cell-based; details: dose 0.1-1 µM
[15] = system: von Hippel-Lindau disease tumor suppressor/Epidermal growth factor receptor (Homo sapiens), P00533+P40337 [UNDEFINED MUTATION]; assay: Protac activity at VHL/EGFR del19 mutant in human HCC827 cells assessed as induction of EGFR degradation at 0.033 uM pretreated with ubiquitination inhibitor, MLN4924 for 2 hrs followed by incubation with compound for 24 hrs by Western blot analysis; format: cell-based
[16] = system: von Hippel-Lindau disease tumor suppressor/Epidermal growth factor receptor (Homo sapiens), P00533+P40337 [UNDEFINED MUTATION]; assay: Protac activity at VHL/EGFR del19 mutant in human HCC827 cells assessed as induction of EGFR degradation at 0.033 uM pretreated with EGFR inhibitor, F for 2 hrs followed by incubation with compound for 24 hrs by Western blot analysis; format: cell-based
[17] = system: von Hippel-Lindau disease tumor suppressor/Epidermal growth factor receptor (Homo sapiens), P00533+P40337 [UNDEFINED MUTATION]; assay: Protac activity at VHL/EGFR del19 mutant in human HCC827 cells assessed as induction of EGFR degradation at 0.033 uM pretreated with VHL ligand, VHL-Ac for 2 hrs followed by incubation with compound for 24 hrs by Western blot analysis; format: cell-based
[18] = system: von Hippel-Lindau disease tumor suppressor/Epidermal growth factor receptor (Homo sapiens), P00533+P40337 [L858R,T790M]; assay: Protac activity at VHL/EGFR L858R/T790M mutant in human H1975 cells assessed as induction of degradation of EGFR at 0.1 uM pretreated with mTOR inhibitor, rapamycin for 8 hrs followed by incubation with compound for 16 hrs by Western blot analysis; format: cell-based; details: NCI-H1975
Summary of the method: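 H1975 cells given rapamycin at the stated concentrations for 8 h, then compound for 16 h. EGFR by Western blot; n = 3.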

In the case of `Cc1ncsc1-c1ccc(CNC(=O)[C@@H]2C[C@@H](O)CN2C(=O)[C@@H](NC(=O)CCCCCCN2CCN(c3ccc(Nc4ncc5nc(Nc6ccccc6)n(C6CCCC6)c5n4)cc3)CC2)C(C)(C)C)cc1`, the IC50 [1] is reported as 245 nM, the IC50 [2] is reported as 0.83 nM and the Activity [3] is reported as “Active”. The Activity [4] was “inactive”, the Activity [5] was “Active” and the Activity [6] was 31.07%. The Activity [7] was 44.8%, the Activity [8] was “Active” and the inhibition [9] was “Active”. For the same compound, the DC50 [10] was 126 nM, the Activity [11] was “inactive” and the Activity [12] was “Active”. The Activity [13] was “inactive”, the Activity [14] was “inactive” and the Activity [15] was “inactive”. The Activity [16] was “inactive”, the Activity [17] was “inactive” and the Activity [18] was “Active”.
